ERAP1 inh – blocks human ERAP1 aminopeptidase activity; hit rate 0.15% among 340,000; Q9NZ08; recombinant ERAP1, Leu-AMC fluorescence, 60 min; inhibition, % at 10.7 µM;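 active = mean replicate inhibition of at least 30%, or all replicates individually reaching that 30% level; inactive = mean below 30% and not every replicate reaching it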
PGC1a acetyl inh – modulators of PGC1a acetylation | U2OS PGC1a acetylation, AlphaScreen anti-acetyl-lysine; with virally co-expressed GCN5 acetyltransferase | inhibition, % at 15.6 µM | hit rate 0.17% among 350,000;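 active = every replicate shows inhibition of at least 40%; inconclusive = mean inhibition at least 40% but some replicate below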
Cneo AK release – causes C. neoformans cell lysis; AID 651654; hit rate 0.2% among 360,000; adenylate kinase release luminescence, 4 h; normalised: neutral wells 0, clomiphene wells 100; lysis activity, % at 15 µM;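 active = mean lysis activity across replicates of at least 80%, whatever share of replicates individually reach that level; inactive = mean lysis activity below 80%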
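Material: C. neoformans cells | Amount: Yeast cell density of 5 × 10^6 cells/mL | Medium: Fresh YPD growth medium | Dosing: Single dose | Times: Static 4 h at 37 °C with compound, 1 h detection | Detection: AK luminescence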
Ecoli rRNA inh – inhibits bacterial ribosomal RNA function over humanized ribosomes. E. coli WT GFP vs humanized-ribosome RFP mutants, fluorescence, 24 h; active compounds read low; DMSO median 0, no signal -100. GFP signal change (wild-type ribosome), % (test concentration not listed). hit rate 1.6% among 350,000;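 active = significant combined selectivity score with lowered wild-type GFP, culture density cut under 30%, mutant RFP and density less affected; inactive = any of these conditions unmet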
Env fusion inh – inhibitors of HIV Env-mediated cell fusion; HeLa-JRFL Env/CEM21 cell fusion, luciferase; inhibition, % at 12.3 µM; hit rate 1.1% among 360,000; AID 651610;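 active = mean replicate inhibition score of at least 50 and every replicate individually at or above 50; inconclusive = only one of the two criteria met; inactive = mean below 50 and not all replicates reaching 50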
FGF22 binding – binders of recombinant human FGF22 by thermal shift; Q9HCT0; SYPRO orange fluorescence; percent of sucrose octasulfate shift, DMSO zero; activity (Tm shift, normalised), % at 9.99 µM; hit rate 1.5% among 340,000;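 active = mean Tm shift, scaled 0 neutral to 100 positive control, at about 1.3% or above, every replicate too, limit read from the data; inconclusive = no clear call, values can overlap the other calls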
Target sequence (Q9HCT0 whole entry, looked up): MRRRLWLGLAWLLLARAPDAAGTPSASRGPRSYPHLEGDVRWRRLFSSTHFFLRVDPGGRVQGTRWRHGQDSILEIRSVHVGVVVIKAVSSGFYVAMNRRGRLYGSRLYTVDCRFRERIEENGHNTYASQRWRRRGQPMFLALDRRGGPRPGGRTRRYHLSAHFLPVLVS
Of the large screens only hits and unclear results are named; the others gave an inactive call; [ ] = remark or other dose. Rows were chosen to be rich in hits. Some 3.5% of all compounds tested hit in one or more screens of this group.

C[C@H]1CN([C@@H](C)CO)C(=O)c2c(c3ccccc3n2C)-c2ccccc2CO[C@@H]1CN(C)C(=O)c1ccccc1	none (no result: Env fusion inh)
CC(Oc1ccccc1)C(=O)Nc1nc(-c2ccccn2)cs1 (stereo unspecified)	none (no result: PGC1a acetyl inh)
COc1cc(CNCc2ccccn2)ccc1OCc1cccc(Cl)c1	Ecoli rRNA inh -41 (no result: Env fusion inh)
Cc1nc2cc(C(F)(F)F)ccc2n1C1CCN(CC(=O)N2CCOCC2)CC1	Env fusion inh inconclusive (no result: ERAP1 inh, Cneo AK release, Ecoli rRNA inh, FGF22 binding)
O=C(Nc1cccc(Cl)c1)N1C[C@H]2[C@@H](c3ccccc31)[C@H](CO)N2C(=O)c1ccncc1	none (no result: Env fusion inh)
C[C@H](CO)N1C[C@H](C)[C@@H](CN(C)C(=O)Cc2ccccc2)OCc2ccccc2-c2c(n(C)c3ccccc23)C1=O	none
O=c1c(O)c(-c2ccccc2)oc2cc(O)cc(O)c12	none (no result: ERAP1 inh, Ecoli rRNA inh, Env fusion inh)
CC(=O)N1C(=O)N(C)C2C1N(C(C)=O)C(=O)N2C (stereo unspecified)	none (no result: ERAP1 inh, Ecoli rRNA inh, Env fusion inh, FGF22 binding)
COc1cc(OC)cc(C(=O)NCCCCCCNC(=O)c2cc(OC)cc(OC)c2)c1	none
Cc1ccc(-n2c(C)nn(CC#N)c2=O)cc1	none
COCc1cc(C)nc(OCC(=O)N/N=C/c2ccc(C)cc2)c1C#N	none (no result: PGC1a acetyl inh, Cneo AK release)
C=CCOC(=O)C1=C(C)NC(=O)NC1c1cc2c(cc1Br)OCO2 (stereo unspecified)	none
CO[C@H]1CN(C)C(=O)c2cc(NC(=O)C3CCC3)ccc2OC[C@@H](C)N(Cc2nccs2)C[C@@H]1C	none (no result: PGC1a acetyl inh, Env fusion inh)
CCn1nc(C)c(NC(=O)CSc2nnc(-c3ccco3)n2C)c1C	none (no result: ERAP1 inh, Ecoli rRNA inh, Env fusion inh, FGF22 binding)
Cc1ccc(C)n1-c1ccc(C(=O)NN)cc1	none (no result: PGC1a acetyl inh, Cneo AK release)
C[C@@H]1CCCCO[C@H](CN(C)C(=O)c2ccccc2)[C@@H](C)CN([C@@H](C)CO)C(=O)c2cc(NC(=O)Cc3ccccc3)ccc2O1	none
O=C(Nc1ccccc1N1CCOCC1)C1Cc2ccccc2CN1C(=O)c1ccco1 (stereo unspecified)	none (no result: ERAP1 inh, Ecoli rRNA inh, FGF22 binding)
CC(=O)N1C(=O)N(C(C)=O)C2C1N(C)C(=O)N2C(C)=O (stereo unspecified)	FGF22 binding 43 (no result: Cneo AK release)
CCN(c1cccc2ccccc12)S(=O)(=O)c1ccc(Cl)nc1	Ecoli rRNA inh -21.9
O=C(COc1ccc2c3c(c(=O)oc2c1)CCC3)NC1CCN(Cc2ccccc2)CC1	Ecoli rRNA inh -29
COc1cccc(S(=O)(=O)N2C[C@H](O)COC[C@@H]3O[C@@H](CC(=O)NCCCN4CCOCC4)CC[C@H]32)c1	none
Cc1cccc(NC(=O)c2cccc(N3C(=O)CCC3=O)c2)c1	none
O=C(CN1CCOCC1)NCC[C@H]1CC[C@@H](NC(=O)c2ccc3c(c2)OCO3)[C@H](CO)O1	none
Cc1ccc(NC(=O)c2ccc3c(c2)OCO3)cc1S(=O)(=O)N1CCOCC1	Ecoli rRNA inh -18
C[C@H]1CN([C@@H](C)CO)C(=O)Cc2cc(NC(=O)Nc3ccc4c(c3)OCO4)ccc2O[C@H]1CN(C)S(=O)(=O)c1cccs1	Env fusion inh 92[16.7 µM] (no result: ERAP1 inh)
COc1cccc(CC(=O)n2nc(N)c3cc4ccc(OC)cc4nc32)c1	none
O=C(N/N=C/c1ccccc1)c1cc(-c2ccc3c(c2)OCO3)n[nH]1	Ecoli rRNA inh -20.1
c1ccc(CSc2ncnc3c2oc2ccccc23)cc1	none (no result: ERAP1 inh, Ecoli rRNA inh, Env fusion inh, FGF22 binding)
CS(=O)(=O)Nc1ccc2c(c1)[C@H]1C[C@H](CC(=O)N3CCc4ccccc4C3)O[C@H](CO)[C@H]1O2	Env fusion inh 63[16.7 µM]
COc1ccc(C(=O)N/C(=C\c2ccc(Cl)cc2)C(=O)NCCN2CCOCC2)cc1	none (no result: PGC1a acetyl inh)
S=C(NCc1ccco1)N/N=C/c1ccc(Cl)cc1	Ecoli rRNA inh -38.7 (no result: PGC1a acetyl inh, Cneo AK release)
Cc1noc(C)c1NC(=O)N(C)C[C@H]1OCCCC[C@H](C)Oc2ccc(NC(=O)NC3CCCCC3)cc2C(=O)N([C@@H](C)CO)C[C@@H]1C	FGF22 binding 1.4
CCOc1ccccc1NC(=O)NCc1cccnc1	FGF22 binding 42.9 (no result: Cneo AK release)
CC1=NN(c2ccc(N)cc2)C(=O)C1	none (no result: FGF22 binding)
Cc1cc(C)c(C)c(S(=O)(=O)N2CCC(C(=O)Nc3ccc(S(=O)(=O)N4CCOCC4)cc3)CC2)c1C	Env fusion inh 57
C#CC(=O)N(c1ccc(OC)cc1OC)C(C(=O)NC1CCCC1)c1cccs1 (stereo unspecified)	PGC1a acetyl inh 95, Env fusion inh 109 (no result: Cneo AK release)
O=C(COc1cccnc1[N+](=O)[O-])Nc1ccc(Cl)c(S(=O)(=O)N2CCOCC2)c1	none
C[C@H](NC(=O)c1ccccc1)C(=O)Nc1nc(-c2ccccn2)cs1	FGF22 binding 43 (no result: Cneo AK release)
Cc1ccc(NCCCn2cnc3c(OCc4ccccc4)ncnc32)cc1C	Ecoli rRNA inh -21 (no result: ERAP1 inh)
COC(=O)[C@]1(Cc2ccccc2)N[C@H](CN(C)C(=O)c2ccc(C)cc2)[C@@H]2C(=O)N(C)C(=O)[C@@H]21	FGF22 binding 43 (no result: PGC1a acetyl inh)
Cc1csc(N(C)C(=O)CSc2nnc(COc3cccc4ccccc34)o2)n1	Env fusion inh 105 (no result: ERAP1 inh, Ecoli rRNA inh, FGF22 binding)
COc1ccc(-c2nnn(CC(=O)N(CCCO)C(C(=O)NC3CCCC3)c3ccncc3)n2)cc1 (stereo unspecified)	none (no result: PGC1a acetyl inh, Cneo AK release)
CC(=O)N=C1SC2CS(=O)(=O)CC2N1c1ccccc1Cl (stereo unspecified)	none (no result: ERAP1 inh, Ecoli rRNA inh, Env fusion inh, FGF22 binding)
S=c1[nH]nc(-c2cc(-c3ccccc3)n[nH]2)n1/N=C/c1ccccc1	Ecoli rRNA inh -15
COCC(=O)N(C)C[C@H]1N[C@@](Cc2ccccc2)(C(=O)OC)[C@H]2C(=O)N(C)C(=O)[C@@H]12	none (no result: ERAP1 inh, PGC1a acetyl inh)
O=c1[nH]cc(CN2CCOCC2)c(=O)[nH]1	Env fusion inh inconclusive, FGF22 binding 43.1
CCCCCCCC(=O)OCC(O)CO (stereo unspecified)	none (no result: PGC1a acetyl inh)
COc1ccc([C@@H]2CC=C(C(=O)O)[C@H](c3ccc(C(C)(C)C)cc3)N2S(=O)(=O)c2ccc(C)cc2)cc1OC	Ecoli rRNA inh -20.4 (no result: ERAP1 inh)
COc1ccc(/C=C(\NC(=O)c2ccc(C)cc2)C(=O)NCCN2CCOCC2)cc1	FGF22 binding 1.4 (no result: PGC1a acetyl inh)
CC1=NN(c2ccc(C(=O)O)cc2)C(=O)/C1=C\c1ccc(OC(=O)c2cccs2)cc1	FGF22 binding 43.1 (no result: Cneo AK release)
O=C(N/N=C/c1ccc(OCc2cnc(Cl)s2)cc1)c1ccncc1	FGF22 binding 43 (no result: PGC1a acetyl inh, Cneo AK release)
Cc1ccc(S(=O)(=O)N2CCN(C(=O)c3ccccc3)C2C(C)C)cc1 (stereo unspecified)	none (no result: Env fusion inh)
Cc1cccc(N(CC(=O)Nc2c(C)n(C)n(-c3ccccc3)c2=O)S(C)(=O)=O)c1	none (no result: ERAP1 inh, Ecoli rRNA inh, FGF22 binding)
COc1ccc(C(=O)N/N=C/c2c[nH]c3ccccc23)cc1	none
C#CC(=O)N(c1cc(OC)ccc1OC)C(C(=O)NC1CCCC1)c1cccs1 (stereo unspecified)	PGC1a acetyl inh 88 (no result: ERAP1 inh, Ecoli rRNA inh, Env fusion inh, FGF22 binding)
COc1ccc(/C=C/C(=O)NC(=S)NNC(=O)c2c(-c3ccccc3)noc2C)cc1	Env fusion inh 91 (no result: ERAP1 inh, Ecoli rRNA inh, FGF22 binding)
C[C@H]1CN([C@@H](C)CO)C(=O)c2c(c3ccccc3n2C)-c2ccccc2CO[C@@H]1CN(C)C	none
COc1cccc(C(=O)NC(=S)Nc2ccc(N3CCCC3)cc2)c1	none (no result: ERAP1 inh, Ecoli rRNA inh, Env fusion inh, FGF22 binding)

Screening data as filed in PubChem.
